Reference: ChEMBL document CHEMBL1139157, “2,5-Disubstituted pyridines: the discovery of a novel series of 5-HT2A ligands” (Bioorg Med Chem Lett, 2007)
pKi: −log10 of the molar value.

Key:
[1] = biological target: 5-hydroxytryptamine receptor 2A (Homo sapiens, UniProt P28223); assay: Displacement of [3H]ketanserin from human 5HT2A receptor expressed in CHO cells; format: cell-based
[2] = biological target: T1, 5-hydroxytryptamine receptor 2C (Homo sapiens, UniProt P28335); assay: Displacement of [3H][…] from human 5HT2C receptor expressed in CHO cells; format: cell-based
T1 sequence (P28335 whole entry): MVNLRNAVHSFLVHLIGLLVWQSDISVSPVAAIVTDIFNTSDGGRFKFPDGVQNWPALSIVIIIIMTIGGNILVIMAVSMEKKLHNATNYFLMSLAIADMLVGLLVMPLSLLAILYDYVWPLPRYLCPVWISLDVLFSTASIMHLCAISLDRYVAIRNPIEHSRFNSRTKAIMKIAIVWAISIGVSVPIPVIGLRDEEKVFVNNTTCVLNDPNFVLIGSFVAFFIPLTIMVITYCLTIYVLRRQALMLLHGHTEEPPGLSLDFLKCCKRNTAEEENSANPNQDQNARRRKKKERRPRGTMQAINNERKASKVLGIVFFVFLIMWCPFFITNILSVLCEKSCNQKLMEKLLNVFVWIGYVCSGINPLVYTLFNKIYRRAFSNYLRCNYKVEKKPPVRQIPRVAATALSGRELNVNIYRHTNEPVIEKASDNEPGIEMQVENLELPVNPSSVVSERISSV

[3] = biological target: Serotonin 2 receptors; 5-HT2a & 5-HT2c (Homo sapiens) (UniProt P28223+P28335); assay: Selectivity for human 5HT2A receptor over human 5HT2C receptor
D(2) dopamine receptor = D(2) dopamine receptor (Homo sapiens, UniProt P14416); assay: Displacement of [3H]spiperone from human dopamine D2 receptor expressed in CHO cells; format: cell-based
[4] = biological target: Voltage-gated inwardly rectifying potassium channel KCNH2 (Homo sapiens, UniProt Q12809); assay: Displacement of [3H]dofetilide from hERG expressed in HEK cells; format: cell-based, HEK293
Rattus norvegicus = assay: Receptor occupancy ex vivo by displacement of tritiated radioligand from 5HT2A receptor in rat at 5 mg/kg, po; format: functional
Method in brief: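 Rats dosed 5 mg/kg po; [3H] selective 5-HT2A radioligand (6 lCi) given by tail vein injection. Read at 1 h. Occupancy (%) = 100 − [100·(compound counts/vehicle counts)], with vehicle counts taken as total binding.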

[5] = Drug level in rat plasma at 5 mg/kg, po after 1 hr; format: ADME, organism-based; parameters: dose 5 mg/kg, route oral
Method in brief: (§1)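 Rats given 5 mg/kg po, with a radiolabeled selective 5-HT2A ligand co-administered; drug concentrations in plasma and brain measured at 1 h after dosing.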

[6] = Drug level in rat brain at 5 mg/kg, po after 1 hr; format: ADME, organism-based; parameters: dose 5 mg/kg, route oral; settings: read-out: Drug uptake; method in brief: as §1

Serotonin 2 receptors; 5-HT2a & 5-HT2c (Homo sapiens), sequence (P28223 whole entry, looked up, one chain of several): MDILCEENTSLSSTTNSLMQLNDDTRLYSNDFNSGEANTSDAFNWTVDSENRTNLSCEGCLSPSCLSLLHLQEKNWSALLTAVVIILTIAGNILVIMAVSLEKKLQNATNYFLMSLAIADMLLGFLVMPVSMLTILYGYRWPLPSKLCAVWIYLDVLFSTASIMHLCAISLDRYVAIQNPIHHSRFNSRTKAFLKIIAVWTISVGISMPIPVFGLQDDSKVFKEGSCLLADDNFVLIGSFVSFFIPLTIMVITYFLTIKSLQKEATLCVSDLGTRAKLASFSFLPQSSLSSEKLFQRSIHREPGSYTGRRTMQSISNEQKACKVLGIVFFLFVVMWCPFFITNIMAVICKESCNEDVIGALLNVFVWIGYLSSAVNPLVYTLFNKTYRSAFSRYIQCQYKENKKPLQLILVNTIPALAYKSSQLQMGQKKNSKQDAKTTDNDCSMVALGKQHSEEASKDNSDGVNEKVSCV
5-hydroxytryptamine receptor 2A, sequence (P28223 whole entry): as the sequence (P28223 whole entry, looked up, one chain of several) above
Voltage-gated inwardly rectifying potassium channel KCNH2, sequence (Q12809 whole entry): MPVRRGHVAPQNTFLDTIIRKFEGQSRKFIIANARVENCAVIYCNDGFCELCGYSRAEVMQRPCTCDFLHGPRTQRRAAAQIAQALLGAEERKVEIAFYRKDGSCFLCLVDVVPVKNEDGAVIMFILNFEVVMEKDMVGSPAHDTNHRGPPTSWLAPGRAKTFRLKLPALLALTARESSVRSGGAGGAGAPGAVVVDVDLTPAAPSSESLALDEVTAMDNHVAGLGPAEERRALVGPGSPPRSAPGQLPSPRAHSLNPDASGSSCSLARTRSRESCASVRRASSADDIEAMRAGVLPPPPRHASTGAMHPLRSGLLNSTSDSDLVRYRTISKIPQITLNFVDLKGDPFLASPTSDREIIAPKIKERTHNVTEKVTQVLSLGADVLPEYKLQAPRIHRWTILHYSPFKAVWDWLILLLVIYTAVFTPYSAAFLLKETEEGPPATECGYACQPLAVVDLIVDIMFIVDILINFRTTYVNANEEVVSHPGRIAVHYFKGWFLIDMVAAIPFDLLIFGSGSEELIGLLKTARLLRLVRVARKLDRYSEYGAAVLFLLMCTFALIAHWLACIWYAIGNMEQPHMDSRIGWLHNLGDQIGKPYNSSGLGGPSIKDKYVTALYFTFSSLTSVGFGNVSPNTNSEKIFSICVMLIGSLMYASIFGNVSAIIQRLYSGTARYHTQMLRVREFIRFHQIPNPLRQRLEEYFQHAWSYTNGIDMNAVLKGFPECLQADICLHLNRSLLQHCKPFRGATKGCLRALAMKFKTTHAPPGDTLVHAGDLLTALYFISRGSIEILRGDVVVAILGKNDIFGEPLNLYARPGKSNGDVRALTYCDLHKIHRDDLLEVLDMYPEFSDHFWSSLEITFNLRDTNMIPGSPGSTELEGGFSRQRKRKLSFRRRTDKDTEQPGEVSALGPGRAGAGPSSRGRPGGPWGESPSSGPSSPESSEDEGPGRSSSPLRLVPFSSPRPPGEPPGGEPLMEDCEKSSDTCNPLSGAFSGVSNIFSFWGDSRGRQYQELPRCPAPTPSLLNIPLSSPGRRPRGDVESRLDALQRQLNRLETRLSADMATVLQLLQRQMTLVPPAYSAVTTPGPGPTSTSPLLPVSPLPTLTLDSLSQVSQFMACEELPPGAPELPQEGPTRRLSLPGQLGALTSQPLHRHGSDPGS
D(2) dopamine receptor, sequence (P14416 whole entry): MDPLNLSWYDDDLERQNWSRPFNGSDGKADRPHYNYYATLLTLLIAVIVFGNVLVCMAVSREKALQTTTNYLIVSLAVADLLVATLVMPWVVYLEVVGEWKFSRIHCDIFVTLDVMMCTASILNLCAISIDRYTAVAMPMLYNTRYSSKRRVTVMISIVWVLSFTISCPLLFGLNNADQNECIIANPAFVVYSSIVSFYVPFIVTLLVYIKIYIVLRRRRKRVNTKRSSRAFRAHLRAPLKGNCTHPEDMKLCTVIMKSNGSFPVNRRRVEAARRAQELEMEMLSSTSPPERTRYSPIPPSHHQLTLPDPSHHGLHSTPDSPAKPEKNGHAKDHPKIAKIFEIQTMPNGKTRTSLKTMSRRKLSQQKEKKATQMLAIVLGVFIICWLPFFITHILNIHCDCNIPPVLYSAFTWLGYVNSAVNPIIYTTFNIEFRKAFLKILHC

Compound | pKi [1] | pKi [2] | Ratio Ki [3] | pKi (D(2) dopamine receptor) | pKi [4] | pKi (D(2) dopamine receptor; cho) | Activity (Rattus norvegicus) [%] | concentration at 1 h [5] [nM] | concentration at 1 h [6] [nM]
O=S(=O)(c1ccc(/C=C/c2ccncc2)nc1)c1ccccc1F | 6.10 | < 5.40 | > 5 | < 5.70 | 5.38 | – | – | – | –
O=S(=O)(c1ccc(F)cc1)c1ccc(CCc2ccc(F)cc2)nc1 | 7.64 | 5.57 | – | < 6.00 | – | – | – | – | –
[O-][S+](c1ccc(/C=C/c2ccc(F)cc2)nc1)c1ccccc1F (configuration not stated) | 8.34 | 6.80 | 35 | < 5.70 | 5.54 | – | – | – | –
[O-][S+](c1ccccc1)c1ccc(/C=C/c2ccc(F)cc2F)nc1 (single isomer, unassigned; form 1) [listing 1 of 2 here] | – | – | 80 | – | – | – | – | – | –
[O-][S+](c1ccccc1)c1ccc(/C=C/c2ccc(F)cc2)nc1 (configuration not stated) | 8.11 | 6.70 | 26 | < 5.70 | 5.41 | – | – | – | –
O=S(=O)(c1ccc(/C=C/c2ccccc2F)nc1)c1ccccc1F | 8.59 | < 5.40 | > 1500 | < 5.70 | < 5.05 | – | – | – | –
COc1cc(F)ccc1/C=C/c1ccc(S(=O)(=O)c2ccccc2F)cn1 | 7.19 | – | – | < 5.70 | – | – | – | – | –
N#Cc1cc(F)ccc1/C=C/c1ccc(S(=O)(=O)c2ccccc2F)cn1 | 8.00 | 7.72 | 2.1 | < 5.70 | 5.82 | – | – | – | –
O=S(=O)(c1ccc(/C=C/c2ccc(F)cc2)nc1)c1cccc(F)c1 | 8.02 | < 5.40 | > 420 | < 6.00 | < 5.05 | – | – | – | –
O=S(=O)(c1ccc(/C=C/c2cccc(F)c2)nc1)c1ccccc1F | 6.82 | < 5.40 | > 27 | < 5.70 | < 5.05 | – | – | – | –
[O-][S+](c1ccccc1)c1ccc(/C=C/c2ccc(F)cc2F)nc1 (single isomer, unassigned; form 2) [listing 1 of 2 here] | 9.15 | 7.60 | – | < 5.70 | 5.19 | – | – | – | –
O=S(=O)(c1ccc(F)cc1)c1ccc(CCc2ccc(F)cc2)cn1 | 7.72 | < 5.40 | > 210 | < 6.00 | 5.16 | – | – | – | –
O=S(=O)(c1ccc(F)cc1)C1(F)CCN(CCc2ccc(F)cc2F)CC1 | – | – | 460 | – | 5.25 | – | – | – | –
[O-][S+](c1ccccc1)c1ccc(/C=C/c2ccc(F)cc2F)nc1 (stereo in doubt; 30) [listing 1 of 2 here] | 9.10 | 7.52 | – | – | 5.55 | < 5.70 | 90 | 230 | 1070
O=S(=O)(c1ccc(/C=C/c2ccccc2O)nc1)c1ccccc1F | 8.44 | 6.09 | 220 | < 5.70 | 5.85 | – | – | – | –
O=S(=O)(c1ccc(F)cc1)c1ccc(/C=C/c2ccc(F)cc2)nc1 | 7.77 | < 5.40 | – | < 6.00 | – | – | – | – | –
O=S(=O)(c1ccccc1)c1ccc(/C=C/c2ccc(F)cc2F)nc1 | 9.07 | < 5.40 | – | < 5.70 | – | – | 45 | 80 | 180
O=S(=O)(c1ccc(/C=C/c2ccc(F)cc2Cl)nc1)c1ccccc1F | 8.74 | 7.19 | 36 | < 5.70 | 5.32 | – | – | – | –
O=S(=O)(c1ccc(F)cc1)c1ccc(/C=C/c2ccc(F)cc2)cn1 | 7.55 | < 5.40 | > 140 | < 6.00 | 5.48 | – | – | – | –
O=S(=O)(c1ccc(/C=C/c2ccc(F)cc2)nc1)c1ccccc1F | 8.27 | < 5.40 | > 740 | < 6.00 | < 5.05 | – | – | – | –
[O-][S+](c1ccc(/C=C/c2ccc(F)cc2F)nc1)c1ccccc1F (configuration not stated) | 8.46 | 7.37 | – | < 5.70 | – | – | – | – | –
O=S(=O)(c1ccc(/C=C/c2ccc(F)cc2F)nc1)c1ccccc1F | 8.59 | 6.39 | 160 | < 6.00 | < 5.05 | – | – | – | –
[O-][S+](c1ccccc1)c1ccc(/C=C/c2ccc(F)cc2F)nc1 (stereo in doubt; 30) [listing 2 of 2 here] | – | – | 38 | – | – | – | – | – | –
[O-][S+](c1ccccc1)c1ccc(/C=C/c2ccc(F)cc2F)nc1 (single isomer, unassigned; form 2) [listing 2 of 2 here] | – | – | 36 | – | – | – | – | – | –
O=S(=O)(c1ccc(/C=C/c2ccc(F)cc2O)nc1)c1ccccc1F | 9.72 | 6.24 | 3000 | < 5.70 | 5.68 | – | – | – | –
Cc1cc(F)ccc1/C=C/c1ccc(S(=O)(=O)c2ccccc2F)cn1 | 8.09 | 6.66 | 27 | < 5.70 | 5.30 | – | – | – | –
[O-][S+](c1ccccc1)c1ccc(/C=C/c2ccc(F)cc2F)nc1 (single isomer, unassigned; form 1) [listing 2 of 2 here] | 7.52 | 5.62 | – | – | 5.38 | < 5.70 | – | – | –
O=S(=O)(c1ccccc1)c1ccc(/C=C/c2ccc(F)cc2)nc1 | 8.13 | < 5.40 | > 540 | < 6.00 | < 5.05 | – | – | – | –
